Scp-1 inhibitor: inhibitors of human Scp-1 phosphatase. Recombinant Scp1, phosphopeptide, malachite green phosphate absorbance. inhibition, % at 20 µM. 340,000 compounds, 0.88% hits. AID 493091;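 active = inhibition above about 50% at 20 µM, limit read from the data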;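 note: plate controls were DMSO wells with enzyme for no effect and wells lacking enzyme for full effect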
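Incubation: 45 min enzyme reaction at room temperature / System: truncated SCP-1 phosphatase (76-261aa) / Reagent: Phospho 17-mer peptide substrate / Buffer or medium: Acidic Tris acetate buffer with magnesium and detergent / Signal: absorbance at 630 nm / Doses: one concentration, 20 µM, with 1.0% DMSO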
NadD block: inhibitors of Staphylococcus aureus NadD; purified NadD enzyme, colorimetric absorbance read-out; 360,000 compounds, 0.78% hits; inhibition, % at 20 µM; AID 602399; in the data active = inhibition above about 26%
rCAG RNA binder: binds r(CAG) RNA repeats | inhibition, % at 3 µM | r(CAG) RNA repeat, TO-PRO-1 dye displacement fluorescence | 370,000 compounds, 1.3% hits;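 active = inhibition above the plate cutoff, the mean of all test compounds on that plate plus 3 SD, cut at about 35% in these data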;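 note: 0% = DMSO alone and 100% = 100 µM mitoxantrone as full dye displacement; higher means more dye released from RNA so lower well fluorescence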
STEP inh: blocks human striatal-enriched tyrosine phosphatase; inhibition, % at 20 µM; P54829; 360,000 compounds, 0.25% hits; AID 588621; recombinant STEP, OMFP fluorogenic substrate, fluorescence;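 active = inhibition at 20 µM, scaled per plate between control wells, above about 37%, limit read from the data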;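 note: 0% = DMSO with enzyme and substrate and 100% = substrate only without enzyme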
Target sequence (P54829 whole entry, looked up): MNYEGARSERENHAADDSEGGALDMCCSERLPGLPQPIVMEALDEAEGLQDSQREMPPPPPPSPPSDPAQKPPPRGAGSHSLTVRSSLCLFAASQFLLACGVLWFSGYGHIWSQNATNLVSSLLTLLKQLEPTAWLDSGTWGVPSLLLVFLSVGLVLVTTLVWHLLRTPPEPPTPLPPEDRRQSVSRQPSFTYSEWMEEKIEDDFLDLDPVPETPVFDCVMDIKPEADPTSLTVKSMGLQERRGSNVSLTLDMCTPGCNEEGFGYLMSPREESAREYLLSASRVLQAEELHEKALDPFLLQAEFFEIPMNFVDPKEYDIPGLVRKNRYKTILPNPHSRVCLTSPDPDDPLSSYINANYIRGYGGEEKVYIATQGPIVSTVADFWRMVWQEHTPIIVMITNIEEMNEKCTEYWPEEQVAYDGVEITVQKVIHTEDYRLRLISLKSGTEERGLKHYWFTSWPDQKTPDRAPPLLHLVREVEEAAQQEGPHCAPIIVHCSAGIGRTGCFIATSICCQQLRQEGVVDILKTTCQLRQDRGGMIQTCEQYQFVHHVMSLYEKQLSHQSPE
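System: STEP (striatal-enriched tyrosine phosphatase) enzyme, cell-free; medium: Bis-Tris pH 6.0 buffer with DTT, detergent; dosing: 20 µM, 1% DMSO; times: reaction 20 min, ambient temperature; detection: fluorescence, 480/540 nm; read-out basis: normalized % inhibition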
LMPTP block: LMPTP (human) inhibition; P24666; recombinant LMPTP-A, OMFP fluorogenic substrate, fluorescence intensity; inhibition, % at 20 µM; 360,000 compounds, 0.22% hits;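 active = compounds that cut the enzyme signal by at least half of the control window in the single-dose screen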;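 note: plate controls were DMSO wells with enzyme plus substrate for no effect and substrate without enzyme for full effect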
Target sequence (P24666 whole entry, looked up): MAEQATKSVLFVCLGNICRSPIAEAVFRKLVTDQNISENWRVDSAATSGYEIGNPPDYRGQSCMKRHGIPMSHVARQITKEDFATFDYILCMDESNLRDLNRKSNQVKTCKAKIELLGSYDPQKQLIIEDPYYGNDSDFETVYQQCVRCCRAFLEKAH
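Assay system: LMPTP-A enzyme. Input: 0.625 nM LMPTP-A final. Probe or stimulus: 400 µM OMFP. Compound dosing: single 20 µM dose. Schedule: 50 min dark incubation at room temperature. Detection: fluorescence intensity of OMFP turnover product. Read-out: percent inhibition versus substrate-only and uninhibited controls. Benchmarks: no-enzyme low control, uninhibited high control.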
Scp-1 conf: Scp-1 (human) inhibition, single-dose confirmed; shares compounds with Scp-1 inhibitor; recombinant SCP-1 catalytic domain, phosphate release, malachite green absorbance; inhibition, % at 20 µM; 2,500 compounds, 61% hits; AID 540281;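 note: plate controls were DMSO with enzyme for no effect and buffer wells lacking enzyme for full effect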
MG interference: counter-screen for Scp-1 inhibitors: colorimetric interference; shares compounds with Scp-1 inhibitor; Colorimetric interference counterscreen, malachite green absorbance 630 nm; apparent inhibition (interference), % at 20 µM; 2,500 tested, under 10 active;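 note: compounds added after enzyme reaction finished so only phosphate colour detection is probed; plate controls were DMSO wells with completed Scp-1 reaction for no effect and substrate wells lacking enzyme for full effect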
Scp-1 Tm shift: Scp-1 (human) binding by thermal shift; shares compounds with Scp-1 inhibitor; Recombinant SCP1, Sypro Orange thermal shift Tm; thermal shift relative to vanadate control, % at 40 µM; 1,500 compounds, 25% hits; AID 540329;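 active = substances whose mean melting-temperature shift, as a percentage of the reference inhibitor's shift, reaches about 5.3%, limit read from the data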;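 note: 0% = Tm of DMSO wells and 100% = Tm with sodium orthovanadate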
STEP conf: confirmation of human STEP phosphatase inhibitors | shares compounds with STEP inh | recombinant STEP, OMFP fluorogenic substrate, fluorescence | AID 623866 | 520 compounds, 32% hits | inhibition, % at 20 µM; call rule not given here;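 note: 0% = enzyme with substrate plus DMSO and 100% = substrate without enzyme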
NadD conf: NadD (S. aureus) inhibition, single concentration confirmation | shares compounds with NadD block | purified S. aureus NadD, colorimetric enzyme assay | inhibition, % at 20 µM | 2,000 compounds, 13% hits; in the data active = inhibition mostly above about 42%, no sharp cut-off; inactive = mostly below about 42%
rCAG binder conf: r(CAG) RNA repeat binding, confirmation. shares compounds with rCAG RNA binder. TO-PRO-1 dye displacement fluorescence. inhibition, % at 3 µM. 4,300 compounds, 70% hits. AID 652065;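 active = inhibition above a per-plate cutoff, the mean inhibition of sample wells plus 3 SD, cut at about 35% in these data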;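 note: loss of TO-PRO-1 fluorescence as compound displaces dye from 1x1 AA loop RNA; 0% = DMSO only wells and 100% = 100 µM mitoxantrone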
dCAG dye counter: counter-screen for rCAG RNA binders: DNA CAG dye complex inhibitors. shares compounds with rCAG RNA binder. d(CAG) DNA oligo TO-PRO-1 dye displacement, fluorescence. inhibition, % at 3 µM. 4,300 compounds, 94% hits. AID 652068;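 active = inhibition above its plate's cutoff, the mean test-well inhibition plus 3 SD, cut at about 4.8% in these data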;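 note: 0% = DNA dye mix with DMSO and 100% = 100 µM mitoxantrone; hits displace the dye from DNA and so lower well fluorescence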
DNA CAG DR: disrupts DNA CAG TO-PRO-1 complex in dose response; DNA CAG/GTC duplex TO-PRO-1 dye displacement fluorescence; IC50, µM; shares compounds with rCAG RNA binder; 250 compounds, 20% hits; in the data active = IC50 below about 10 µM
* hit, by the source's call; i = inactive; nt = no result given. Most compounds without a hit are left out; they make up all but 2.6% or so of the library.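 Rule for the calls, unless noted: active = inhibition of at least 30% at 20 µM; inactive = the rest.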

SMILES	Scp-1 inhibitor	NadD block	rCAG RNA binder	STEP inh	LMPTP block	Scp-1 conf	MG interference	Scp-1 Tm shift	rCAG binder conf	dCAG dye counter	others
C=CCOc1ccc(C=NNc2ccc(S(=O)(=O)Nc3ccccc3C(=O)O)cc2[N+](=O)[O-])cc1OC	71*	18	37*	100*	100*	82*	-19	15*	95*	80*
COC(=O)[C@]12C[C@H](CC(=O)N3CCOCC3)C(=O)N(CCC3=CCCCC3)C1=C[C@H](C(C)C)O[C@@H]2C1CC1	nt	nt	3	nt	nt	nt	nt	nt	nt	nt
C[C@@H]1[C@@H](O)C[C@@]2(C[C@H](O)c3cc(Cl)cc(Cl)c3O2)O[C@H]1c1ccccc1Cl	nt	nt	0	nt	nt	nt	nt	nt	nt	nt
Nc1nc(SCC(=O)N2N=C3/C(=C/c4ccco4)CCCC3C2c2ccco2)n[nH]1 (stereo not drawn)	0	25	18	0	1	nt	nt	nt	nt	nt
CC(C)c1ccc(OCCCCN2CCCCC2)cc1	3	-7	-1	-2	-2	nt	nt	nt	nt	nt
CC(NCc1ccco1)C(=O)N1CCCC1 (stereo not drawn)	nt	nt	6	nt	nt	nt	nt	nt	nt	nt
O=C(NC1CCCCN(Cc2ccc(Cl)cc2)C1=O)c1ccc(COc2ccccc2)cc1 (stereo not drawn)	nt	nt	11	nt	nt	nt	nt	nt	nt	nt
Cc1nn(CCc2nn[nH]n2)c2nc(-c3ccc(Br)cc3)cc(C(F)(F)F)c12	53*	28*	44*	26	0	24	-15	nt	71*	25*	NadD conf=42;DNA CAG DR=i
O=C1Nc2ccc3sc4ccccc4c3c2C1=O	93*	1	36*	96*	77*	79*	-9	8.0*	17	14*	STEP conf=53*
O=Cc1cn(-c2ccccc2)nc1-c1cc2c(ccc3ccccc32)oc1=O	-11	26	6	1	12	nt	nt	nt	nt	nt
CCOc1cc(/C=C2\NC(=S)N(c3c(C)n(C)n(-c4ccccc4)c3=O)C2=O)ccc1O	-7	-3	-7	-1	0	nt	nt	nt	nt	nt
CCOc1ccc(Nc2ccc(N)c(S(=O)(=O)O)c2)cc1	84*	10	55*	81*	74*	66*	-13	20*	52*	18*
COc1cc(/C=C2\C(=N)N3N=C(S(C)(=O)=O)SC3=NC2=O)ccc1OS(=O)(=O)c1ccc(C)cc1	69*	17	51*	3	1	75*	-16	12*	87*	59*
C=C1CN(Cc2ccccc2)S(=O)(=O)c2ccccc21	95*	42*	1	-1	3	68*	-18	0	nt	nt	NadD conf=32
Cc1ccc(-n2c(Cc3cccs3)nnc2SCc2ccc(Br)cc2)cc1	nt	nt	2	nt	nt	nt	nt	nt	nt	nt
C=CCn1c(SCC(=O)c2ccc(O)c(O)c2)nnc1-c1cccc(C)c1	-8	5	16	2	16	nt	nt	nt	nt	nt
O=C(CN1C(=O)/C(=C2/SC(=S)N(CCS(=O)(=O)O)C2=O)c2ccccc21)Nc1cccc(C(F)(F)F)c1	84*	34*	91*	5	5	85*	-15	885*	94*	78*
Cn1c(NNC(=O)CCC2CCCCC2)cc(=O)n(C)c1=O	-1	-9	3	-5	-1	-10	-12	nt	nt	nt
Cc1ccc(Cn2c(C(C)Nc3nc(-c4ccc(C)cc4)cs3)nc3cc(Cl)c(Cl)cc32)cc1 (stereo not drawn)	61*	35*	8	78*	24	56*	2	4	nt	nt	STEP conf=26;NadD conf=25
O=C1/C(=C\c2cccc([N+](=O)[O-])c2O)SC(=S)N1Cc1ccccc1	73*	11	37*	6	9	16	-25	nt	93*	78*
Oc1c(C=C2N=c3ccccc3=N2)sc(=S)n1C1CCCC1	-14	-2	11	-2	1	nt	nt	nt	nt	nt
CCCS(=O)(=O)NC(=O)C1(C)CCN1C(=O)Cc1ccc(-c2ccccc2)cc1 (stereo not drawn)	nt	3	21	-2	-1	nt	nt	nt	nt	nt
CCN(CC)C(=O)c1ccc2c(c1)NC(=O)C(C)(C)O2	nt	nt	3	nt	nt	nt	nt	nt	nt	nt
Cc1cccc(NC(=O)CN2C(=O)S/C(=C\c3cccn3-c3cccc(C(=O)O)c3)C2=O)c1	70*	20	84*	11	4	71*	-6	11*	81*	49*
CCc1nnc(NC(=O)c2cc(-c3ccco3)nc3ccccc23)s1	65*	81*	36*	10	45	45*	-15	8.5*	23	16*	NadD conf=44
SMILES	Scp-1 inhibitor	NadD block	rCAG RNA binder	STEP inh	LMPTP block	Scp-1 conf	MG interference	Scp-1 Tm shift	rCAG binder conf	dCAG dye counter	others
CCn1c(COc2ccc(Cl)cc2)nnc1SCC(=O)Nc1ccccc1-c1ccccc1	nt	nt	2	nt	nt	nt	nt	nt	nt	nt
COc1ccc(/C=C2/C(=O)ON=C2c2ccccc2)cc1OC	-6	12	6	1	0	nt	nt	nt	nt	nt
N=C1/C(=C\c2ccc(Br)o2)C(=O)N=C2SC(CC(=O)N3CCOCC3)=NN12	78*	1	36*	4	2	36*	-18	6.8*	18	5.1*
CCOc1cc(/C=N/N=C2/NC(=O)C(CC(=O)O)S2)ccc1OCc1ccccc1Cl (stereo not drawn)	75*	18	64*	8	1	64*	-17	-17	46*	13*
O=C(O)c1ccc(/C=N/NC(=O)c2cc(-c3ccc4c5c(cccc35)CC4)n[nH]2)cc1	76*	28*	81*	52*	5	67*	-14	-49	80*	49*	STEP conf=-9;NadD conf=34
CN1C(=O)S/C(=C/c2ccccc2OCc2ccc(C(=O)O)cc2)C1=O	15	8	14	1	0	nt	nt	nt	nt	nt
Cn1c(SCC(=O)Nc2ccccc2)nc(O)cc1=O	-4	2	37*	2	-1	-7	-4	nt	7	5.0*

Source: PubChem
